NPY-Y1 PAM-ag = potentiators or agonists of human neuropeptide Y receptor Y1; NPY-Y1 expressing cells, potentiator/agonist activation; activation, % at 3.6 µM; 220,000 compounds, 0.37% hits; in the data active = activation above about 33%, passing the limit was not always enough;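 also: cells stimulated with NPY at EC10 then isoproterenol at EC100; 0% = low agonist plus stimulus and 100% = saturating agonist plus stimulus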
Target sequence (P25929 whole entry, looked up): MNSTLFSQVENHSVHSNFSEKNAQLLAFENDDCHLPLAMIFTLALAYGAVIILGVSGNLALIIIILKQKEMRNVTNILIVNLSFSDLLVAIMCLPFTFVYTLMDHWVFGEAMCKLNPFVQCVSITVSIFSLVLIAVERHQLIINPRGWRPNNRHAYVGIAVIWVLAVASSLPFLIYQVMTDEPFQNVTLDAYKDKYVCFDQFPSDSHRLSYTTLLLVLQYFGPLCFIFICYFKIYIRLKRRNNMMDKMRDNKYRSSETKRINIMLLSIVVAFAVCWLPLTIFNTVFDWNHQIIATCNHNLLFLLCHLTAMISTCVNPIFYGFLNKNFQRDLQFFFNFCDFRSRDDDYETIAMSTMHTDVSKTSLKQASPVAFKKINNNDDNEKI
NPY Y1 blocker = antagonists of human neuropeptide Y receptor Y1. P25929. HEK293-CNG Y1 cells, membrane potential fluorescence; NPY at EC95, then isoproterenol. inhibition, % at 3.6 µM. 200,000 compounds, 1% hits. AID 1040;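 active = inhibition above the campaign mean inhibition of all tested compounds plus 3 SD, cut at about 20% in these data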;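 also: 0% = DMSO wells given NPY plus isoproterenol and 100% = isoproterenol alone without NPY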
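Material: HEK293 cells co-expressing NPY Y1 receptor and cyclic-nucleotide gated channel. Timing: compound incubation 1 h at room temperature, readout 45 min post-stimulation. Signal: fluorescence, membrane potential probe.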
NPY-Y2 PAM-ag = potentiators or agonists of human neuropeptide Y receptor Y2 | P49146 | cells expressing NPY-Y2, potentiator/agonist read-out | activation, % at 3.6 µM | 220,000 compounds, 0.45% hits; in the data active = activation above about 27%;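 also: cells stimulated with NPY near EC25 plus isoproterenol at EC100; 0% = vehicle plus submaximal agonist and 100% = vehicle plus saturating agonist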
Target sequence (P49146 whole entry, looked up): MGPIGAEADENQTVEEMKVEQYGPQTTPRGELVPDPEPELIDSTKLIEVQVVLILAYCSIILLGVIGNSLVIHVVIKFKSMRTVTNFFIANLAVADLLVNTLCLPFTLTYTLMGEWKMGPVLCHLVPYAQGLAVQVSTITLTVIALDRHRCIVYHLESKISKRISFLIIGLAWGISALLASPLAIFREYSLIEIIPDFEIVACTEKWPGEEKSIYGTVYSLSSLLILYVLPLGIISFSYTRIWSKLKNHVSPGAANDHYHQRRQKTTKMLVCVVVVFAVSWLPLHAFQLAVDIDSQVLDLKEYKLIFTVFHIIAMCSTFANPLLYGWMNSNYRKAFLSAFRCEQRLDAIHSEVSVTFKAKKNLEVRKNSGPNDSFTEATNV
NPY Y2 blocker = blocks the human neuropeptide Y Y2 receptor | P49146 | NPY-Y2 expressing cells, antagonist mode | inhibition, % at 2.7 µM | 140,000 compounds, 0.99% hits | AID 793; in the data active = inhibition above about 17%;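 also: 0% = vehicle with agonist challenge and 100% = reference antagonist with challenge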
NPY-Y1 pot conf = confirmation of human NPY-Y1 receptor potentiators or agonists; activation, % at 3.6 µM; shares compounds with NPY-Y1 PAM-ag; 280 compounds, 20% hits; cell-based NPY-Y1 potentiator/agonist assay; in the data active = activation above about 45%;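 also: cells challenged with NPY at its EC10 plus isoproterenol stimulus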
NPY-Y2 counter = potentiates or activates NPY-Y2, counter-screen for NPY-Y1 hits; shares compounds with NPY-Y1 PAM-ag; 280 compounds, 20% hits; AID 1649; HEK293-CNG cells, membrane-potential fluorescence (FLIPR), 1536-well; activation, % at 3.6 µM; in the data active = activation above about 33%
NPY-Y1 ag = activates human NPY-Y1, counter-screen for NPY-Y1 potentiators. 280 compounds, 50% hits. activation, % at 3.6 µM. HEK293 Y1-CNGC, membrane potential fluorescence, agonist mode. AID 1697. shares compounds with NPY-Y1 PAM-ag;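 active = percent activation above the mean of DMSO-only control wells plus 3 SD of those wells, cut at about 18% in these data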;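 also: cells challenged with isoproterenol plus Ro 20-1724 with no NPY in test wells; Y1 agonism lowers isoproterenol-driven cAMP and reduces probe fluorescence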
NPY-Y2 ag = counter-screen for NPY-Y1 potentiators or agonists: agonists of NPY-Y2. shares compounds with NPY-Y1 PAM-ag. HEK293 Y2-CNGC, membrane potential fluorescence, agonist mode. activation, % at 3.6 µM. 280 compounds, 67% hits;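 active = activation above the solvent-only control wells' mean plus 3 SD, cut at about 11% in these data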;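 also: 0% = DMSO with isoproterenol and 100% = 40 nM NPY maximal response; agonism lowers cAMP so well fluorescence drops in active wells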
CNGC inh 2 = blocks cyclic nucleotide gated channel in NPY-Y1 counter-screen. AID 1704. 280 compounds, 42% hits. shares compounds with NPY-Y1 PAM-ag. inhibition, % at 3.6 µM. HEK293-CNG parental, isoproterenol cAMP, membrane potential fluorescence;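 active = inhibition above the mean of stimulated solvent-only control wells plus 3 SD, cut at about 22% in these data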;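 also: 0% = isoproterenol-stimulated DMSO wells and 100% = unstimulated DMSO wells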
Active calls of the source: *; x = no result given. Shown are actives, neighbours in structure and some others; about 1.9% of the full set was active somewhere.

SMILES	NPY-Y1 PAM-ag	NPY Y1 blocker	NPY-Y2 PAM-ag	NPY Y2 blocker	NPY-Y1 pot conf	NPY-Y2 counter	NPY-Y1 ag	NPY-Y2 ag	CNGC inh 2
O=C(CC1C(=O)NCCN1Cc1ccoc1)NCCCn1ncc2ccccc21 (stereo not given)	-5.7	-0.4	9.2	x	x	x	x	x	x
COC(=O)CNC(=O)CN1C(=O)N(c2cccc(Cl)c2)C(N(O)C(=O)Nc2cccc(Cl)c2)C1(C)C (stereo not given)	48.9*	-9.1	9.8	-4.4	46.0*	29.0	31.6*	30.7*	31.8*
O=C(c1ccccc1)c1c[nH]c(C(=O)NNc2ccccc2)c1	0.2	-0.9	0.8	x	x	x	x	x	x
CCOC(=O)N1CCN(C(=O)/C(=C/c2cccs2)NC(=O)c2cccs2)CC1	42.9*	-0.7	1.9	x	2.8	-0.8	-5.7	-4.9	-5.8
O=[N+]([O-])c1cccc(-c2noc(-c3ccco3)n2)c1	4.2	x	11.3	x	x	x	x	x	x
O=C(O)CCc1ccc(-c2ccc(Cl)cc2)o1	-36.3	16.8	-28.7	14.7	x	x	x	x	x
CN(c1ccc(C(=O)NCCSCc2ccc(Cl)cc2)cc1)S(=O)(=O)c1ccccc1	-22.6	7.6	10.2	11.0	x	x	x	x	x
CC1OC(Nc2ccc(N=Nc3ccccc3)cc2)C(O)C(O)C1O (stereo not given)	37.7*	-8.9	16.1	x	33.0	24.2	26.8*	37.1*	15.8
Cc1cc(C)c(N=C2CCCN2Cc2ccccc2)c(C#N)c1	4.8	5.8	11.0	11.9	x	x	x	x	x
CC(C)N=c1scc(-c2cccs2)n1/N=C/c1ccc(O)c(O)c1O	52.2*	-4.2	20.6	-1.2	50.8*	39.2*	52.9*	25.9*	21.0
O=C(NCc1ccccn1)C(=O)Nc1nc(C23CC4CC(CC(C4)C2)C3)cs1	3.0	5.0	-7.1	x	x	x	x	x	x
COc1ccc(CNC(=O)c2c(O)c3cccc4c3n(c2=O)CCC4)cc1OC	34.8*	0.8	-16.0	2.0	-8.0	0.0	-2.6	2.7	-0.8
COC(=O)c1ccc(CSc2nc3c(c(=O)n2-c2ccccc2)SCC3)o1	-14.0	1.3	-5.6	3.7	x	x	x	x	x
Cc1ccc(-n2nc(C)c(=O)c(-c3ccccc3)c2NC(=O)c2cccs2)cc1	21.2	x	-0.3	x	x	x	x	x	x
Cc1cccc(Nc2nc(N)c([N+](=O)[O-])c(NCc3ccccc3)n2)c1	49.9*	x	33.5	x	47.5*	32.0	32.6*	30.9*	44.7*
Cc1ccc(-c2nc(Nc3ccc(N4CCOCC4)cc3)c3ccccc3n2)cc1	53.2*	x	36.9	x	50.8*	41.8*	58.1*	45.4*	58.2*
CC(=O)c1cccc(NC(=O)/C(=C\c2ccco2)NC(=O)c2cccs2)c1	0.2	4.5	-9.4	0.5	x	x	x	x	x
O=C(OCc1nnc(-c2ccccc2)o1)c1ccc(Cl)cc1	8.4	10.3	-16.3	x	x	x	x	x	x
CC(NC(=O)CNC(=O)C(Cc1ccccc1)NC(=O)OCc1ccccc1)C(N)=O (stereo not given)	-2.6	0.4	14.1	x	x	x	x	x	x
CCCn1nc([N+](=O)[O-])c(C(C#N)c2nc3ccccc3s2)c(Cl)c1=O (stereo not given)	59.4*	-7.0	27.4	4.2	20.5	21.4	16.6	32.0*	17.2
O=C(CCNS(=O)(=O)c1c(Cl)cccc1Cl)OCC(=O)c1ccccc1	1.8	0.9	9.0	-2.4	x	x	x	x	x
O=C(Nc1ccc(Cl)cc1F)c1ccc(COc2c(F)c(F)c(F)c(F)c2F)o1	-21.5	15.0	-19.6	16.0	x	x	x	x	x
COc1ccc(-c2[nH]ncc2CN2CCC(N3CCSCC3)CC2)cc1F	6.5	1.1	8.2	x	x	x	x	x	x
COc1nccnc1NS(=O)(=O)c1ccc(NS(=O)(=O)c2ccc(NC(C)=O)cc2)cc1	81.1*	-1.4	-3.2	3.0	5.1	-1.4	2.6	8.5	12.7
CN(C)CCNS(=O)(=O)c1ccc(N2CCN(c3ccc(F)cc3)CC2)c([N+](=O)[O-])c1	-0.9	-3.5	24.3	-0.6	x	x	x	x	x
SMILES	NPY-Y1 PAM-ag	NPY Y1 blocker	NPY-Y2 PAM-ag	NPY Y2 blocker	NPY-Y1 pot conf	NPY-Y2 counter	NPY-Y1 ag	NPY-Y2 ag	CNGC inh 2
CC1CCN(C2=C(NS(=O)(=O)c3ccc(Cl)cc3)C(=O)c3ccccc3C2=O)CC1	43.6*	-17.0	19.2	-11.1	99.0*	79.9*	65.2*	57.0*	76.8*
CCn1c(SCC(=O)Nc2ccc3c(c2)oc2ccccc23)nnc1-c1ccc(N)cc1	46.3*	0.6	19.7	-3.9	42.8	37.2*	38.3*	42.8*	21.0
CSCC[C@H](NC(=O)c1ccc(Cl)c([N+](=O)[O-])c1)c1nc2ccccc2[nH]1	37.5	-3.7	8.5	-3.2	x	x	x	x	x
CCOc1cc(N2CCOCC2)c(OCC)cc1NC(=O)CN1C(=O)NC2(CCc3ccccc32)C1=O (stereo not given)	5.3	-1.5	3.3	5.6	x	x	x	x	x
COCCCNCC(O)COc1ccccc1F (stereo not given)	49.1*	-0.6	25.7	x	30.4	24.7	30.8*	26.8*	3.5
O=C(Cn1c(=O)sc2ccccc21)OC(CCl)CCl	44.3*	-8.8	23.7	0.4	78.1*	48.6*	62.5*	48.6*	75.3*
Cc1c(/C=N/Nc2nc3ccccc3[nH]2)c2ccccc2n1C	56.2*	x	37.2	x	46.8*	40.8*	34.5*	42.7*	33.6*
CC1c2[nH]c3ccccc3c2CCN1C(=O)Nc1ccccc1 (stereo not given)	47.1*	-8.4	9.4	-1.0	5.1	5.0	5.7	0.0	5.6
CC(=O)C1=C(C)N2CCN=C2S1	-0.3	x	-27.6	x	x	x	x	x	x
COc1ccc(N/N=C(\C#N)C(=N)SCc2ccccc2)cc1	37.2*	-4.0	24.6	x	17.6	5.5	17.1	23.1*	15.3
CC(=O)c1cc(CC=C(C)C)c(O)cc1O	6.4	-3.2	-7.7	1.2	x	x	x	x	x
N#Cc1ccc(NC(=O)Nc2ccc(Cl)cc2)cc1	48.9*	-8.9	27.2	-1.8	33.7	32.6	23.0*	28.0*	32.4*
O=C(CNCC1(N2CCOCC2)CCCCC1)Nc1ccc(Cl)cc1	0.8	1.9	9.6	x	x	x	x	x	x
CCOc1nc(-c2ccccc2O)nc2ccccc12	-28.2	1.5	-0.7	5.8	x	x	x	x	x
Fc1cc(NC(=S)NCc2ccc(CNC(=S)Nc3ccc(Cl)c(F)c3)cc2)ccc1Cl	52.0*	x	43.9	x	70.6*	51.4*	54.9*	57.3*	54.8*
Cc1onc(-c2c(Cl)cccc2Cl)c1C(=O)n1nnc2ccccc21	45.3*	6.1	-13.5	1.9	5.3	-3.2	-3.5	-5.1	2.8

Screens as filed in PubChem.
